In the library only some 3.6% were active in any assay of this set; here they are far more common.
T cruzi repl: inhibitors of intracellular T. cruzi growth, primary screen, luminescence, NIH3T3 host cells. 1.4% of 300,000 active. T. cruzi beta-gal in NIH3T3, 90 h. inhibition, % (no concentration beside the values). AID 1885, 2009;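 active means mean inhibition across valid replicates above about 55%, limit read from the data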;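 further: signal also drops with host cell toxicity which is not excluded here; 0% = plate median of DMSO wells and 100% = zero luminescence signal; higher percent means less beta-gal luminescence so fewer parasites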
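Assay system: NIH/3T3 host cells with β-galactosidase reporter T. cruzi; input: 5,000 host fibroblasts per well; compound: single 50 nL compound addition per well in DMSO; timing: ≥90 h infection period, 3 h prior cell attachment; measured by: GalScreen β-gal luminescence, detergent lysis, 60 min; evaluation: percent inhibition of parasite-derived β-gal signal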
HIF act: HIF pathway transcriptional activators, primary screen, cell-based, U2OS HRE-luciferase, luminescence; U2OS HRE-luciferase reporter; normalized: DMSO 0%, desferrioxamine 100%; activation, % at 7.5 µM (by protocol); 0.32% of 300,000 active; AID 1910, 2009;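 active means mean activation of at least 10% of the iron chelator positive control signal, with at least half of replicates also reaching 10%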
PfHsp90 set2: growth inhibition of PfHsp90-expressing yeast, primary screen, antimalarial PfHsp90 inhibitor project, S. cerevisiae, BacTiter-Glo luminescence, single point, set 2; BacTiter-Glo ATP, 48 h; yeast lacking PDR1 and PDR3 efflux regulators; inhibition, % at 9.4 µM; 0.32% of 310,000 active;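 active means every replicate shows inhibition above about 80%, whatever the replicate mean, limit read from the data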;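 further: 0% = DMSO neutral controls and 100% = 20 µM radicicol positive controls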
Beta apoptosis: inhibitors of cytokine-induced beta cell apoptosis, primary screen, luminescence | protection from apoptosis, % (concentration not given with the values) | 0.8% of 300,000 active | INS-1E cytokine-induced death, ATP luminescence, 48 h; percent of positive-control rescue, neutral wells zero | AID 435005, 2010;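 active means Every replicate reaches about 75%, or at least half do and their mean reaches it too, limit read from the data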;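 further: 0% = cytokine-treated negative control wells and 100% = positive control rescue; higher means more ATP so stronger rescue from cytokine killing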
SKKanGAS inh: S. pyogenes SKKanGAS growth inhibitors in kanamycin, primary screen, streptokinase expression inhibitor project, SKKanGAS strain, BacTiter-Glo luminescence. AID 1662, 2009. inhibition, % at 7.5 µM. 1.3% of 300,000 active. 6 h;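 active means mean replicate score, as percent of positive control median, at least 50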;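 further: strain carries kanamycin resistance gene driven by streptokinase promoter and grows in 40 µg/ml kanamycin; loss of luminescence reflects streptokinase promoter inhibition or plain growth inhibition; 0% = median of DMSO wells and 100% = positive control at its reference dose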
CSC inhib: cancer stem cell viability inhibitors, primary screen, luminescence. 1.1% of 300,000 active. inhibition, % at 7.5 µM. cancer stem cell-like cells viability; in the data active means inhibition above about 75%; tested in HMLE shEcad cells
Active calls of the source: *; ? = inconclusive; · = no result shown.

SMILES	T cruzi repl	HIF act	PfHsp90 set2	Beta apoptosis	SKKanGAS inh	CSC inhib
Cn1cccc1C(=O)OCC(=O)NC(=O)c1ccc(Cl)cc1	·	·	1	-10	·	-3
COc1ccc(-c2nc3c4c(ncn3n2)-c2ccccc2CC42CCCC2)cc1	7	2	1	-9	20	4
CCOc1ccc(NC(=O)CN(C)C(=O)C(C)Oc2ccc(Cl)cc2)cc1OCC (centres undefined)	·	·	6	·	·	·
CCN(CC)S(=O)(=O)c1ccc(N2CCOCC2)c(NC(=O)C2CCCO2)c1 (centres undefined)	22	0	6	1	14	-10
Cc1cc(-c2nnc(SCC(=O)Nc3c(C)cccc3C)n2N)n[nH]1	-15	0	-2	2	3	-6
Oc1[nH]c(=S)sc1/C=C1\C(c2ccccc2)=Nc2ccccc21	36	1	-4	-4	76*	48
CC(Oc1ccc(Br)cc1)c1nc2c3ccccc3nc(=S)n2[nH]1 (centres undefined)	18	0	-10	99*	92*	15
COc1ccc(OC)c(C2C=C(C34CC5CC(CC(C5)C3)C4)NC(=S)N2)c1 (centres undefined)	65*	-1	-24	2	52*	-5
O=C(OCn1ncc(Cl)c(Cl)c1=O)c1ccc(F)cc1	63*	-2	·	102*	4	·
O=C1c2ccc3c4c(ccc(c24)C(=O)N1c1cccc(O)c1)C(=O)N(c1cccc(O)c1)C3=O	10	-1	-3	118*	65*	12
Cc1cc2c(NC(=O)CCCC(=O)O)cccc2nn1	-10	0	-20	-3	-5	-8
CS(=O)(=O)c1nc(-c2cccs2)cc(C(F)(F)F)n1	77*	-6	·	91*	-16	100*
Cc1cccc(N=C2NN=C(c3ccc4c(c3)OCCO4)CS2)c1	-3	0	-10	5	12	4
CC[C@H]1CCCCc2ccccc2[C@@H](C(=O)C[C@@H](O)CC(C)=O)OC1=O	·	·	11	-4	·	·
Cc1ccc(NC(=O)CCSc2nnc(C)s2)cc1	-11	0	·	·	-2	-3
Nc1ccc(C(=O)N2CCN(S(=O)(=O)/C=C/c3ccccc3)CC2)cc1[N+](=O)[O-]	-5	0	·	4	10	4
Cc1ccc(Cc2cnc(NC(=O)c3ccco3)s2)cc1	-13	0	-47	0	28	50
CCOC(=O)N1CCN(c2ncnc3c2[nH]c2ccc(F)cc23)CC1	0	1	15	76*	0	3
CCn1c2ccccc2c2cc(NC(=O)CNCC3CCCO3)ccc21 (centres undefined)	69*	1	4	-5	-3	-13
CC(=O)Nc1sc(N/N=C/c2ccccc2)nc1-c1ccc(C)cc1	-8	1	-3	-3	4	-5
CN(c1ccccc1)P(=O)(N(C)c1ccccc1)N(C)c1ccccc1	66*	-1	-6	15	3	27
Cc1oc(=O)cc(OCc2ccccc2)c1C	·	·	-1	·	·	·
CCOC(=O)c1ccc(-n2c(O)c(/C=N/NC(=O)C3COc4ccccc4O3)c3ccccc3c2=O)cc1 (centres undefined)	0	0	-2	2	103*	35
COc1ccc2c(c1)C(=O)[C@H](O)[C@@H](c1ccc(OC)c(Br)c1)O2	14	8	·	109*	15	108*
CCCNC(=O)Cn1sc2nc(C)cc(C)c2c1=O	56*	-1	-6	-1	6	31
SMILES	T cruzi repl	HIF act	PfHsp90 set2	Beta apoptosis	SKKanGAS inh	CSC inhib
O=[N+]([O-])c1nn(-c2ccccc2)n(O)c1=NCCc1ccccc1	58*	2	22	30	-8	0
CC1(C)CC(NC(=O)c2cccc(Cl)c2)CC(C)(C)N1	-29	1	13	·	-6	-3
COCCC(=O)N1CCC(Oc2ccc(C(=O)N3CCC[C@H]3CO)cc2)CC1	-12	0	-4	-4	0	·
CCN(CC)C(=O)Cn1cc(C(=O)C(=O)N2CCN(Cc3ccc4c(c3)OCO4)CC2)c2ccccc21	0	0	-8	-10	0	-5
C1CCC(CNc2c3c(nc4nnnn24)CCCC3)CC1	68*	0	-1	1	1	7
Oc1ccc(/C=N/Nc2cc(N3CCCC3)nc(N3CCCC3)n2)cc1	53	0	17	5	-17	5
Cn1nc(-c2ccccc2F)c2cc(C(=O)Nc3ccc4c(c3)OCCO4)sc21	22	-2	-3	50	26	77*
O=C(Nc1ccc(S(=O)(=O)NC2=NCCCCC2)cc1)c1cccs1	·	·	4	-4	·	-16
Oc1cccc(-c2nc3c4c(ncn3n2)-c2ccccc2CC42CCCC2)c1	30	-1	21	-4	106*	111*
Cc1c(C(=O)Nc2nc3ccccc3[nH]2)oc2c(Cl)cccc12	70*	1	-12	38	67*	10
COc1ccc(CCN2CC(C(=O)N(C)Cc3ccc(C)o3)CCC2=O)cc1 (centres undefined)	3	3	11	-1	5	-4
Cc1ccc(-c2cc(C(=O)N3N=C(C(F)F)CC3(O)C(F)F)c3ccccc3n2)cc1C (centres undefined)	64*	2	113*	7	11	98*
CCOC(=O)c1ccc(NC(=O)c2ccccc2[N+](=O)[O-])cc1	7	2	1	·	6	-3
Cc1cc(O)cc2c1C1CCC3(C)C(=O)CCC3C1C=C2 (centres undefined)	·	·	-3	·	·	·
CCOC(=O)/C(=N\Nc1ccccc1Cl)N1CCN(c2ccccc2OC)CC1	67*	-1	12	3	?	41
CC(C)=CCC12Oc3cc(O)ccc3C1(O)Oc1cc3c(c(O)c1C2=O)C=CC(C)(C)O3 (centres undefined)	19	0	·	-5	105*	8
CC(C)[C@@H](C(=O)N[C@@H](C(=O)O)c1ccccc1)N1C(=O)N2CCc3c([nH]c4ccccc34)[C@@]2(C)C1=O	15	0	8	-6	-1	-7
COc1cc(NC(=O)CSc2ncnc3sc4c(c23)CCCC4)c(C(=O)O)cc1OC	-10	0	15	-7	55*	-11
CC(=O)NN1C(=O)c2ccc3c4c(ccc(c24)C1=O)C(=O)N(NC(C)=O)C3=O	5	-21	10	108*	22	42
CC1CCCN(C(=S)SCC(=O)c2cc(Br)cc(Br)c2O)C1 (centres undefined)	-19	0	·	-2	56*	28
COc1cc(OC)cc(C(=O)NC(C(=O)NNC(=O)CN(C)S(=O)(=O)c2ccc(C)cc2)C(C)C)c1 (centres undefined)	·	·	-3	·	·	·
O=C(NCc1ccc(F)cc1)c1cc2c(s1)CS(=O)(=O)C2	7	-1	14	0	32	-10

Screening results (PubChem BioAssay)
